MPTP inh = mitochondrial permeability transition pore inhibitors, primary screen, biochemical, isolated mouse mitochondria, absorbance; AID 602449, 2012; Ca2+ swelling absorbance, 30 min; actives 1.4% (n = 360,000); inhibition, % at 10 µM;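 active = inhibition of 50% or more, scaled per plate between neutral and stimulator controls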;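 also: 0% = DMSO wells given calcium and 100% = 1 mM EGTA wells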
SKN-1 block = suppressors of acrylamide-induced Pgst-4::GFP reporter in worms, primary screen, SKN-1 inhibitor project, whole organism, uHTS, GFP/RFP fluorescence ratio, strain VP596. C. elegans VP596 Pgst-4::GFP/RFP ratio, 24 h. inhibition, % at 21.8 µM. actives 0.49% (n = 360,000);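 active = interference check ratio from 0.5 to 1.5 plus GFP to RFP signal ratio inhibition reaching or exceeding a fixed threshold, cut at about 30% in these data, passing the limit was not always enough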
ADAM10 inh = human ADAM10 inhibitors, primary screen, biochemical, QFRET, HTS; Disintegrin and metalloproteinase domain-containing protein 10 (Homo sapiens), O14672; recombinant ADAM10, EDANS/DABCYL FRET peptide cleavage, 3 h; inhibition, % at 7 µM; actives 0.62% (n = 370,000);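 active = inhibition above a per-campaign cutoff equal to the mean of compounds falling between control-based bounds plus 3 SD, cut at about 20% in these data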;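 also: 0% = DMSO wells while the 100% control is not disclosed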
ADAM17 inh = ADAM17 inhibitors, primary screen, biochemical, QFRET | actives 0.83% (n = 370,000) | inhibition, % at 6.95 µM | Disintegrin and metalloproteinase domain-containing protein 17 (Homo sapiens), P78536 | recombinant ADAM17, EDANS/DABCYL FRET peptide cleavage;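 active = inhibition above the mean of compounds lying between control limits plus 3 SD, set per campaign, cut at about 8.5% in these data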;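 also: 0% = DMSO-only wells as the low control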
MT1-MMP act inh = blockers of MT1-MMP proenzyme processing, primary screen, HT1080 RFP-PRO-GFP cells, GFP/RFP fluorescence. Matrix metalloproteinase-14 (Homo sapiens), P50281. GFP/RFP ratio fluorescence, overnight; percent of plate control window, DMSO zero. GFP/RFP ratio change, % at 20 µM. actives 0.061% (n = 360,000). AID 651647, 2012;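 active = GFP/RFP ratio change of at least 30% with cell ATP level not reduced by more than half and red fluorescence within 50% of control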
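Assay system – RFP-PRO-GFP reporter HT1080 cells · Compound dosing – single dose of 20 µM compound, 1% DMSO final · Incubation – overnight compound exposure at 37 °C · Measure – GFP/RFP fluorescence ratio · Benchmarks – DMSO wells and RFP-L50D-GFP cells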
NR3A LBD binder = binders of NR3A ligand-binding domain, primary screen, biophysical, differential scanning fluorimetry, uHTS | Glutamate receptor ionotropic, NMDA 3A (GRIN3A) ligand-binding domain | NR3A LBD differential scanning fluorimetry, Tm shift; 0% = protein alone, 100% = glycine-bound protein | Tm shift relative to glycine control, % at 25 µM | actives 2.5% (n = 340,000);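 active = melting temperature shift of at least 10% of the positive control shift, at one fixed dose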
An asterisk follows results filed as active; x = not tested or not shown. This is a sample that favours compounds with a hit; in the whole collection about 4.7% have one here.

SMILES	MPTP inh	SKN-1 block	ADAM10 inh	ADAM17 inh	MT1-MMP act inh	NR3A LBD binder
CCc1ccc(NC(=O)Nc2cccs2)cc1	-5	20	-3	-2	x	9
CCCN(Cc1cc2cc(C)ccc2[nH]c1=O)C(=O)c1ccccn1	1	6	-31	-14	2	-1
Cc1cccc2sc(NNC(=O)c3ccc(S(=O)(=O)N4CC(C)CC(C)C4)cc3)nc12 (stereo not drawn)	28	-4	5	8	x	5
CC(NC(=S)N1CCOCC1)c1ccccc1 (stereo not drawn)	0	7	-5	-1	5	3
COc1cccc(NC(=O)Cc2ccccc2)c1	0	4	0	-1	5	10*
CC1(C)COCN1C(=O)c1ccc(Cl)c(Cl)c1	2	-11	-2	1	0	-1
Cc1ccc2nc(SCCC#N)nc(C)c2c1	-1	12	-3	-1	-15	-3
O=C(NCc1ccco1)c1sc2cc(Cl)ccc2c1Cl	2	38*	6	0	5	4
C=CCn1c(N)c(C(=O)Nc2cccc(C)c2)c2nc3ccccc3nc21	2	2	-63	-19	-7	18*
O=C(CCc1ccccc1)NCCSCc1c(F)cccc1Cl	0	3	0	2	-1	0
O=C(Nc1cccc(Cl)c1)OCCOc1ccccc1	3	13	9	5	11	15*
O=C(O)CNC(=S)N(Cc1ccco1)Cc1ccccc1Cl	0	-7	-8	-1	3	-2
Cc1ccc(NC2CCCN(C(=O)CN3C(=O)CSC3=O)C2)cc1C (stereo not drawn)	0	6	0	-2	-3	11*
CCOC(=O)C(=O)/C(=C\N(C)C)c1onc(-c2c(Cl)cccc2Cl)c1C(=O)OC	0	1	2	-4	-1	11*
COc1ccccc1-c1cnn2c(NCc3ccccc3)cc(C)nc12	0	8	-22	-6	-3	10*
C=CCN(c1ccc(C(=O)NC(C)C)cc1)S(C)(=O)=O	-1	47*	0	1	-2	-2
CC(C)Nc1c(N)c(=O)oc2ccccc12	-2	14	-5	0	1	0
N#C/C(=C\c1ccc(-c2ccccc2)cc1)c1nc(-c2ccco2)cs1	6	25	3	2	1	28*
Cc1ccc(C(=O)NCC(=O)Nc2ccc(C)c(S(=O)(=O)Nc3ccc(Cl)cc3)c2)s1	-1	11	-2	0	-1	11*
COc1ccc(NC(=O)CSc2cc(C)nc3c(-c4ccccc4)cnn23)cc1	17	13	1	0	3	64*
Cc1ccc(C)c(S(=O)(=O)N2CCN(C(C)C(=O)Nc3ccccc3-c3ccccc3)CC2)c1 (stereo not drawn)	1	7	2	4	-16	2
CN(CC(=O)Nc1ccccc1Br)C(=O)c1cccnc1Nc1cccc(C(F)(F)F)c1	1	11	15	6	1	15*
Cc1csc(SCC(=O)Nc2ccc(CC#N)cc2)n1	-1	16	-18	-6	1	x
Cc1ccc(NC(=O)COc2ccc(/C=N/NC(=O)CSCc3ccccc3)cc2)cc1	-1	13	-2	5	0	18*

From PubChem BioAssay
